Experimental data published in ChEMBL document CHEMBL4402512, “In vitro and in silico elucidation of antidiabetic and anti-inflammatory activities of bioactive compounds from Momordica charantia L” (Bioorg Med Chem, 2019).
The source made the active and inactive calls. No cut-off for these calls is given here.

Tests used:
RAW264.7 [1] = test: Anti-inflammatory activity in mouse RAW264.7 cells assessed as reduction in NFkappaB mRNA expression at 25 uM pre-incubated for 1 hr before […] for 18 hrs by qRT-PCR analysis; type: functional, cell-based
Procedure, shortened: (§1)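 RAW 264.7 murine macrophages grown in RPMI 1640 with 10% FBS, penicillin/streptomycin, 37 °C, 5% CO2. Seeded at 5.0 × 10^5 cells/well and held 24 h, then given 25 μM compound for 1 h before LPS (1 µg/mL) for a further 18 h. Total RNA was extracted, 500 ng was reverse-transcribed to cDNA, and target mRNA was quantified by qRT-PCR.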

RAW264.7 [2] = test: Anti-inflammatory activity in mouse RAW264.7 cells assessed as reduction in Cox2 mRNA expression at 25 uM pre-incubated for 1 hr before […] for 18 hrs by qRT-PCR analysis; type: functional, cell-based; procedure, shortened: as §1
Saccharomyces cerevisiae = test: Inhibition of Saccharomyces cerevisiae alpha-glucosidase at 1.3 mM pre-incubated for 15 mins before p-nitrophenyl alpha-D-glucopyranoside substrate addition and measured after 30 mins
Procedure, shortened: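 The enzyme was Saccharomyces cerevisiae α-glucosidase, assayed by a published protocol with slight modifications. Each compound was tested at two levels, 10 and 20 µL. Acarbose served as positive control. Runs were in triplicate with three biological replications, reported as mean ± SD and analysed by one-way ANOVA.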

RAW264.7 [3] = test: Anti-inflammatory activity in mouse RAW264.7 cells assessed as reduction in iNOS mRNA expression at 25 uM pre-incubated for 1 hr before […] for 18 hrs by qRT-PCR analysis; type: functional, cell-based; procedure, shortened: as §1
RAW264.7 [4] = test: Anti-inflammatory activity in mouse RAW264.7 cells assessed as reduction in TNFalpha mRNA expression at 25 uM pre-incubated for 1 hr before […] for 18 hrs by qRT-PCR analysis; type: functional, cell-based; procedure, shortened: as §1
RAW264.7 [5] = test: Anti-inflammatory activity in mouse RAW264.7 cells assessed as reduction in IL-1beta mRNA expression at 25 uM pre-incubated for 1 hr before […] for 18 hrs by qRT-PCR analysis; type: functional, cell-based; procedure, shortened: as §1
[6] = biological target: Alpha amylase (Homo sapiens) (UniProt P0DUB6); test: Inhibition of alpha-amylase (unknown origin) assessed as reduction in conversion of starch to glucose at 0.87 mM incubated for 1 hr relative to control
Chain of Alpha amylase (Homo sapiens) (P0DUB6 whole entry, looked up): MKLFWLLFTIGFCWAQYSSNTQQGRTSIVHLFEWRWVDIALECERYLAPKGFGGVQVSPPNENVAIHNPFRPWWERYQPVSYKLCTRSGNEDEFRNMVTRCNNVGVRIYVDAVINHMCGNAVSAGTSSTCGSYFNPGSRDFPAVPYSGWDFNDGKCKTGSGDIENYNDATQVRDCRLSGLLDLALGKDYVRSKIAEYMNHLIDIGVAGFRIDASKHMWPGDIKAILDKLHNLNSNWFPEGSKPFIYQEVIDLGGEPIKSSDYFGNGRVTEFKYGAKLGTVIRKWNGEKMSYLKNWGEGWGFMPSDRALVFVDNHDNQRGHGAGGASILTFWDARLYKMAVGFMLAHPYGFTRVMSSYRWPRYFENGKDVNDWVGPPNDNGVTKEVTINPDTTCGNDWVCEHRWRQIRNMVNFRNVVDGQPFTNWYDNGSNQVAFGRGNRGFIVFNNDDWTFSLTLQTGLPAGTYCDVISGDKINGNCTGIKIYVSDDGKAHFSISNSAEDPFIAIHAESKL
Procedure, shortened: (§2)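 α-Amylase inhibition was measured by a published protocol with minor modifications. Test compounds were added at 10 and 20 µL, stated as equivalent to 0.43 and 0.86 mM. Acarbose was used at 0.067 and 0.13 mM. Runs were in triplicate with three biological replications and averaged, reported as mean ± SD with one-way ANOVA.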

RAW264.7 [7] = test: Anti-inflammatory activity in mouse RAW264.7 cells assessed as reduction in IL6 mRNA expression at 25 uM pre-incubated for 1 hr before […] for 18 hrs by qRT-PCR analysis; type: functional, cell-based; procedure, shortened: as §1
[8] = biological target: Alpha amylase (Homo sapiens) (UniProt P0DUB6); test: Inhibition of alpha-amylase (unknown origin) assessed as reduction in conversion of starch to glucose at 0.13 mM incubated for 1 hr relative to control; procedure, shortened: as §2

SMILES	inhibition (Saccharomyces cerevisiae)	inhibition [6]	inhibition [8]	inhibition (RAW264.7 [1])	inhibition (RAW264.7 [2])	inhibition (RAW264.7 [3])	inhibition (RAW264.7 [4])	inhibition (RAW264.7 [5])	inhibition (RAW264.7 [7])
C[C@H](CC(O)C(O)C(C)(C)O)[C@H]1CC[C@@]2(C)[C@@H]3C=C[C@@]45OC[C@]3(CC[C@]12C)[C@@H]4CC[C@H](O[C@@H]1O[C@H](CO)[C@@H](O)[C@@H](O)[C@H]1O)C5(C)C (some centres not stated)	49.4%	66.4%		Active	Active	Active		Active	Active
C[C@H]1O[C@H](O[C@H]2[C@H](O)[C@@H](O)[C@@H](O[C@H]3[C@H](O)[C@@H](O)C(O)O[C@@H]3CO)O[C@@H]2CO)[C@H](O)[C@@H](O)[C@@H]1N[C@H]1C=C(CO)[C@@H](O)[C@H](O)[C@H]1O (some centres not stated)			88%						
O=C(O)c1cc(O[C@@H]2OC[C@@H](O)[C@H](O)[C@H]2O)ccc1O	56.4%	60.7%		Active	Active	Active		Active	Active
C[C@H](C/C=C/C(C)(C)O)[C@H]1CC[C@@]2(C)[C@@H]3C=C[C@@]45OC[C@]3(CC[C@]12C)[C@@H]4CC[C@H](O[C@@H]1O[C@H](CO)[C@@H](O)[C@H](O)[C@H]1O)C5(C)C [MOMORDICOSIDE I]	35.1%	64.2%		Active	Active	Active		Active	Active
COC(C)(C)/C=C/C[C@@H](C)[C@H]1CC[C@@]2(C)[C@@H]3[C@@H](O[C@@H]4O[C@H](CO)[C@@H](O)[C@H](O)[C@H]4O)C=C4[C@@H](CC[C@H](O)C4(C)C)[C@]3(C=O)CC[C@]12C	47.5%	69%		Active	Active	Active		Active	inactive
COC(C)(C)/C=C/C[C@@H](C)[C@H]1CC[C@@]2(C)[C@@H]3C=C[C@@]45OC[C@]3(CC[C@]12C)[C@@H]4CC[C@H](O[C@@H]1O[C@H](CO)[C@@H](O)[C@@H](O)[C@H]1O)C5(C)C	48.5%	70.5%		Active		Active	Active	Active	

Continued, in another order:

inhibition (Saccharomyces cerevisiae)	inhibition [6]	inhibition [8]	SMILES	inhibition (RAW264.7 [1])	inhibition (RAW264.7 [2])	inhibition (RAW264.7 [3])	inhibition (RAW264.7 [4])	inhibition (RAW264.7 [5])	inhibition (RAW264.7 [7])
35.9%	63.5%		COC(C)(C)/C=C/C[C@@H](C)[C@H]1CC[C@@]2(C)[C@@H]3C=C[C@@]45OC[C@]3(CC[C@]12C)[C@@H]4CC[C@H](O[C@@H]1O[C@H](CO)[C@@H](O)[C@H](O)[C@H]1O)C5(C)C [MOMORDICOSIDE F1]	Active	Active	Active	Active	Active	
42.4%	63.7%		C[C@H](C/C=C/C(C)(C)O)[C@H]1CC[C@@]2(C)[C@@H]3C=C[C@@]45OC[C@]3(CC[C@]12C)[C@@H]4CC[C@H](O[C@@H]1O[C@H](CO)[C@@H](O)[C@@H](O)[C@H]1O)C5(C)C [MOMORDICOSIDE F2]	Active		Active		Active	
